{"source": "ChEMBL document CHEMBL4261516", "about": "“Design, synthesis and pharmacological evaluation of new 2-oxo-quinoline derivatives containing α-aminophosphonates as potential antitumor agents” (Medchemcomm, 2017)", "key": {"[1]": {"tested_on": "HepG2", "assay": "Induction of apoptosis in human HepG2 cells assessed as late apoptotic cells at 8 uM after 24 hrs by annexin V/[…] staining-based fluorescent microscopic method (reference value: 1.91%)", "format": "functional"}, "[2]": {"tested_on": "HepG2", "assay": "Induction of apoptosis in human HepG2 cells assessed as pycnosis at 10 uM after 24 hrs by acridine orange/ethidium bromide staining-based fluorescent microscopic method", "format": "functional, cell-based", "summary_of_the_method": "(§1)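 Cells were plated at 5×10^4 cells/mL on sterile cover slips. Medium was replaced with fresh medium containing 10% FBS plus compound. After treatment, cover slips were inverted onto slides with acridine orange/ethidium bromide stain and viewed by fluorescence microscopy.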"}, "[3]": {"tested_on": "HepG2", "assay": "Cell cycle arrest in human HepG2 cells assessed as accumulation at G2 phase at 12 uM after 48 hrs by propidium iodide staining-based flow cytometric method (reference value: 19.04%)", "format": "functional"}, "[4]": {"tested_on": "HepG2", "assay": "Induction of apoptosis in human HepG2 cells assessed as late apoptotic cells at 10 uM after 24 hrs by annexin V/[…] staining-based fluorescent microscopic method (reference value: 1.91%)", "format": "functional"}, "[5]": {"tested_on": "HepG2", "assay": "Cell cycle arrest in human HepG2 cells assessed as accumulation at G1 phase at 10 uM after 48 hrs by propidium iodide staining-based flow cytometric method (reference value: 50.47%)", "format": "functional"}, "[6]": {"tested_on": "HepG2", "assay": "Cytotoxicity against human HepG2 cells after 48 hrs by MTT assay", "format": "functional, cell-based", "settings": "HepG2, 48 h", "summary_of_the_method": "(§2)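 HepG2, SK-OV-3, NCI-H460 and HL 7702 lines grown as monolayers in DMEM with 10% FBS plus penicillin/streptomycin at 37 °C, 5% CO2. Exponentially growing cells were seeded and exposed to the indicated concentrations for 48 h. MTT was then added for 4 h at 37 °C, formazan was dissolved in DMSO, and OD was read at 490 nm. Each concentration was run in triplicate wells, with three independent runs per line.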"}, "[7]": {"tested_on": "HepG2", "assay": "Induction of apoptosis in human HepG2 cells assessed as upregulation of caspase-9 levels at 8 to 12 uM after 24 hrs by Western blot method", "format": "functional, cell-based", "summary_of_the_method": "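Treated HepG2 cells were lysed on ice in 1% SDS/Tris-HCl pH 7.5 buffer with EDTA, NaCl, PMSF, leupeptin and trypsin inhibitor, then cleared at 12,000 × g for 5 min. Protein was quantified by BCA, and 40–50 µg was run on 12% SDS-PAGE and blotted to PVDF. Membranes were blocked with 5% milk, incubated with primary antibody overnight at 4 °C and HRP secondary for 1 h. Detection by chemiluminescence with densitometry.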"}, "[8]": {"tested_on": "HepG2", "assay": "Upregulation of p53 expression in human HepG2 cells after 48 hrs by Western blot method", "format": "functional, cell-based"}, "[9]": {"tested_on": "HepG2", "assay": "Induction of apoptosis in human HepG2 cells assessed as necrotic cells at 10 uM after 24 hrs by annexin V/[…] staining-based fluorescent microscopic method (reference value: 0.28%)", "format": "functional"}, "[10]": {"tested_on": "L02", "assay": "Cytotoxicity against human HL-7702 cells after 48 hrs by MTT assay", "format": "cell-based", "settings": "L02, 48 h", "summary_of_the_method": "as §2"}, "[11]": {"tested_on": "HepG2", "assay": "Induction of apoptosis in human HepG2 cells assessed as late apoptotic cells at 12 uM after 24 hrs by annexin V/[…] staining-based fluorescent microscopic method (reference value: 1.91%)", "format": "functional"}, "[12]": {"tested_on": "HepG2", "assay": "Induction of apoptosis in human HepG2 cells assessed as necrotic cells at 12 uM after 24 hrs by annexin V/[…] staining-based fluorescent microscopic method (reference value: 0.28%)", "format": "functional"}, "[13]": {"tested_on": "HepG2", "assay": "Cell cycle arrest in human HepG2 cells assessed as accumulation at S phase at 12 uM after 48 hrs by propidium iodide staining-based flow cytometric method (reference value: 30.49%)", "format": "functional"}, "[14]": {"tested_on": "HepG2", "assay": "Cell cycle arrest in human HepG2 cells assessed as accumulation at G1 phase at 12 uM after 48 hrs by propidium iodide staining-based flow cytometric method (reference value: 50.47%)", "format": "functional"}, "[15]": {"tested_on": "HepG2", "assay": "Cell cycle arrest in human HepG2 cells assessed as accumulation at G2/M phase after 48 hrs by propidium iodide staining-based flow cytometric method", "format": "functional"}, "[16]": {"tested_on": "HepG2", "assay": "Induction of apoptosis in human HepG2 cells assessed as cell budding at 10 uM after 24 hrs by acridine orange/ethidium bromide staining-based fluorescent microscopic method", "format": "functional", "summary_of_the_method": "as §1"}, "[17]": {"tested_on": "HepG2", "assay": "Upregulation of p27 expression in human HepG2 cells after 48 hrs by Western blot method", "format": "functional, cell-based"}, "[18]": {"tested_on": "HepG2", "assay": "Upregulation of p21 expression in human HepG2 cells after 48 hrs by Western blot method", "format": "functional, cell-based"}, "[19]": {"tested_on": "HepG2", "assay": "Cell cycle arrest in human HepG2 cells assessed as accumulation at S phase at 10 uM after 48 hrs by propidium iodide staining-based flow cytometric method (reference value: 30.49%)", "format": "functional"}, "[20]": {"tested_on": "HepG2", "assay": "Induction of apoptosis in human HepG2 cells assessed as early apoptotic cells at 12 uM after 24 hrs by annexin V/[…] staining-based fluorescent microscopic method (reference value: 6.50%)", "format": "functional"}, "[21]": {"tested_on": "HepG2", "assay": "Induction of apoptosis in human HepG2 cells assessed as early apoptotic cells at 10 uM after 24 hrs by annexin V/[…] staining-based fluorescent microscopic method (reference value: 6.50%)", "format": "functional"}, "[22]": {"tested_on": "HepG2", "assay": "Downregulation of CDK1 expression in human HepG2 cells after 48 hrs by Western blot method", "format": "functional, cell-based"}, "[23]": {"tested_on": "HepG2", "assay": "Induction of apoptosis in human HepG2 cells assessed as early apoptotic cells at 8 uM after 24 hrs by annexin V/[…] staining-based fluorescent microscopic method (reference value: 6.50%)", "format": "functional"}, "[24]": {"tested_on": "HepG2", "assay": "Induction of apoptosis in human HepG2 cells assessed as upregulation of reactive oxygen species generation at 10 uM by DCFH-DA/DAPI staining-based fluorescence microscopic method", "format": "functional, cell-based"}, "[25]": {"tested_on": "HepG2", "assay": "Downregulation of CDC25C expression in human HepG2 cells after 48 hrs by Western blot method", "format": "functional, cell-based"}, "[26]": {"tested_on": "NCI-H460", "assay": "Cytotoxicity against human NCI-H460 cells after 48 hrs by MTT assay", "format": "functional, cell-based", "settings": "NCI-H460, 48 h", "summary_of_the_method": "as §2"}, "[27]": {"tested_on": "HepG2", "assay": "Cell cycle arrest in human HepG2 cells assessed as accumulation at G1 phase at 8 uM after 48 hrs by propidium iodide staining-based flow cytometric method (reference value: 50.47%)", "format": "functional"}, "[28]": {"tested_on": "HepG2", "assay": "Induction of apoptosis in human HepG2 cells assessed as viable cells at 10 uM after 24 hrs by annexin V/[…] staining-based fluorescent microscopic method (reference value: 91.31%)", "format": "functional", "settings": "HepG2, 24 h, read-out: Activity"}, "[29]": {"tested_on": "HepG2", "assay": "Disruption of mitochondrial membrane potential in human HepG2 cells at 10 uM after 12 hrs by JC1 staining-based fluorescent microscopic method", "format": "functional, cell-based"}, "[30]": {"tested_on": "HepG2", "assay": "Induction of apoptosis in human HepG2 cells assessed as increase in intracellular calcium release at 10 uM after 24 hrs by Fluo-3 AM dye-based fluorescence microscopic method"}, "[31]": {"tested_on": "HepG2", "assay": "Induction of apoptosis in human HepG2 cells assessed as necrotic cells at 8 uM after 24 hrs by annexin V/[…] staining-based fluorescent microscopic method (reference value: 0.28%)", "format": "functional"}, "[32]": {"tested_on": "HepG2", "assay": "Induction of apoptosis in human HepG2 cells assessed as upregulation of PARP levels at 8 to 12 uM after 24 hrs by Western blot method", "format": "functional, cell-based"}, "[33]": {"tested_on": "HepG2", "assay": "Cell cycle arrest in human HepG2 cells assessed as accumulation at G2 phase at 10 uM after 48 hrs by propidium iodide staining-based flow cytometric method (reference value: 19.04%)", "format": "functional"}}, "note": "Activity calls are given as the source filed them. No cut-off for these calls is given here.", "data": [{"compound": "CCOP(=O)(Cc1ccc(/N=C/c2cc3cc(C)ccc3[nH]c2=O)cc1)OCC", "values": [{"measurement": "Activity", "setting": "[1]", "result": 15.49, "unit": "%"}, {"measurement": "Activity", "setting": "[2]", "result": "Active"}, {"measurement": "Activity", "setting": "[3]", "result": 46.77, "unit": "%"}, {"measurement": "Activity", "setting": "[4]", "result": 9.24, "unit": "%"}, {"measurement": "Activity", "setting": "[5]", "result": 33.91, "unit": "%"}, {"measurement": "IC50", "setting": "[6]", "result": 9.99, "unit": "µM"}, {"measurement": "Activity", "setting": "[7]", "result": "Active"}, {"measurement": "Activity", "setting": "[8]", "result": "Dose-dependent effect"}, {"measurement": "Activity", "setting": "[9]", "result": 0.12, "unit": "%"}, {"measurement": "IC50", "setting": "[10]", "result": "> 100", "unit": "µM"}, {"measurement": "Activity", "setting": "[11]", "result": 11.83, "unit": "%"}, {"measurement": "Activity", "setting": "[12]", "result": 0.57, "unit": "%"}, {"measurement": "Activity", "setting": "[13]", "result": 27.49, "unit": "%"}, {"measurement": "Activity", "setting": "[14]", "result": 25.75, "unit": "%"}, {"measurement": "Activity", "setting": "[15]", "result": "Dose-dependent effect"}, {"measurement": "Activity", "setting": "[16]", "result": "Active"}, {"measurement": "Activity", "setting": "[17]", "result": "Dose-dependent effect"}, {"measurement": "Activity", "setting": "[18]", "result": "Dose-dependent effect"}, {"measurement": "Activity", "setting": "[19]", "result": 29.16, "unit": "%"}, {"measurement": "Activity", "setting": "[20]", "result": 43.07, "unit": "%"}, {"measurement": "Activity", "setting": "[21]", "result": 34.38, "unit": "%"}, {"measurement": "Activity", "setting": "[22]", "result": "Dose-dependent effect"}, {"measurement": "Activity", "setting": "[23]", "result": 19.08, "unit": "%"}, {"measurement": "Activity", "setting": "[24]", "result": "Active"}, {"measurement": "Activity", "setting": "[25]", "result": "Dose-dependent effect"}, {"measurement": "IC50", "setting": "[26]", "result": 39, "unit": "µM"}, {"measurement": "Activity", "setting": "[27]", "result": 35.31, "unit": "%"}, {"measurement": "viability at 10 µM", "setting": "[28]", "result": 56.3, "unit": "%"}, {"measurement": "Activity", "setting": "[29]", "result": "Active"}, {"measurement": "Activity", "setting": "[30]", "result": "Active"}, {"measurement": "Activity", "setting": "[31]", "result": 2.9, "unit": "%"}, {"measurement": "Activity", "setting": "[32]", "result": "Active"}, {"measurement": "Activity", "setting": "[33]", "result": 36.92, "unit": "%"}]}]}
